Experimental findings from ChEMBL document CHEMBL1165913, “Repairing faulty genes by aminoglycosides: development of new derivatives of geneticin (G418) with enhanced suppression of diseases-causing nonsense mutations” (Bioorg Med Chem, 2010) are described below.

Converted amounts (≈) assume the structure as drawn. The source made the active and inactive calls. No cut-off for these calls is given here.

Data set [1] is described as follows: (§1) Cytotoxicity against HEK293 cells after 48 hrs by XTT assay. Type of data set: cell-based. Conditions: human, HEK293 cells; read-out: LC50. The gist of the method: (§2)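 HEK-293 cells seeded overnight at 5000 cells/well in DMEM with 10% FBS, 1% pen/strep and 1% glutamine. Medium then replaced with antibiotic-free medium, aminoglycoside added at a range of concentrations, and cells incubated 48 h. Read-out by O.D. on a plate reader. Viability is the ratio of living cells treated vs untreated. LC50 fitted from concentration–response curves of at least two independent experiments. Concentrations are given as free amine.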
On the technique in general: Tetrazolium assays rely on reduction of a dye to a coloured formazan, in cell work by metabolically active cells.

Another data set relates to Bacillus subtilis. Briefly: Antibacterial activity against Bacillus subtilis ATCC 6633 by double-microdilution method. It is filed as functional. The gist of the method: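 MIC determined by double-microdilution per NCCLS against Gram-positive B. subtilis ATCC-6633, starting at 384 µg/mL of compound. Run in triplicate (footnote says duplicates); analogous results in three separate experiments.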
In general terms: Dilution methods test growth across graded concentrations, often in twofold steps.

For data set [2], the system named is Ribosome. The experiment in a line: Induction of ribosome to readthrough in-frame UGA codon of renilla/firefly PCDH15 R245X nonsense mutant gene transfected in rabbit reticulocyte assessed as reduction in overall translation at 5 to 20 uM […] dual-luciferase reporter gene assay. It is filed as subcellular. The note with it: Oryctolagus cuniculus.
A further data set has as its system Escherichia coli. The experiment in a line: Antibacterial activity against Escherichia coli R477-100 by double-microdilution method. Type of data set: functional. The gist of the method:
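MIC by two-fold broth microdilution following NCCLS guidance; tested compound started at 384 µg/mL. Each run done in triplicate, with consistent results across three separate experiments.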

Data set [3] concerns Ribosome. The experiment in a line: Induction of ribosome to readthrough in-frame UAG codon of renilla/firefly IDUA Q70X nonsense mutant gene transfected in rabbit reticulocyte assessed as reduction in overall translation at 5 to 20 uM […] dual-luciferase reporter gene assay. It is filed as subcellular. The note with it: Oryctolagus cuniculus.
The test system of data set [4] is Ribosome. The experiment in a line: Induction of ribosome to readthrough in-frame UGA codon associated with renilla/firefly dystrophin R3381X nonsense mutant gene transfected in rabbit reticulocyte assessed as reduction in overall translation at 5 to 20 uM […] dual-luciferase reporter gene assay. It is filed as subcellular. Conditions: Oryctolagus cuniculus. On the technique in general: In a reporter assay the amount or activity of a reporter protein is the signal.

Data set [5] can be described thus: Inhibition of ribosomal activity in Spodoptera frugiperda Sf21 cells assessed as inhibition of translation after 60 mins by fluorescence assay. Type of data set: subcellular, Ribosome.
Data set [6] deals with Ribosome. Briefly: Induction of ribosome to readthrough in-frame UGA codon of renilla/firefly CFTR G542X nonsense mutant gene transfected in rabbit reticulocyte assessed as reduction in overall translation at 5 to 20 uM […] dual-luciferase reporter gene assay. Type of data set: subcellular. The note with it: Oryctolagus cuniculus.
Data set [7] deals with Ribosome. Briefly: Induction of ribosome to readthrough in-frame UGA codon of renilla/firefly PCDH15 R3X nonsense mutant gene transfected in rabbit reticulocyte assessed as reduction in overall translation at 5 to 20 uM […] dual-luciferase reporter gene assay. Conditions: Oryctolagus cuniculus. It is filed as subcellular.
The nature of data set [8]: Ratio of gentamicin to compound antitranslational activity against prokaryotic ribosome-mediated translation. Type of data set: subcellular.
Another data set deals with Bacterial 70S ribosome. Briefly: Inhibition of ribosomal activity in Escherichia coli strain B assessed as inhibition of translation after 60 mins by coupled transcription/translation assay. It is filed as subcellular. The gist of the method:
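E. coli S30 extract for circular DNA, with pBESTluc plasmid as template. Reactions containing varying aminoglycoside concentrations incubated at 37 °C for 60 min, chilled on ice 5 min, then diluted in tris-phosphate buffer (25 mM, pH 7.8) with DTT, chelator, glycerol, Triton X-100 and BSA. Luciferase luminescence read immediately after reagent addition. IC50 fitted from at least two independent experiments.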

A short description of data set [9]: Ratio of paromomycin to compound antitranslational activity against prokaryotic ribosome-mediated translation. It is filed as subcellular.
Data set [10] relates to Ribosome. The experiment in a line: Induction of ribosome to readthrough in-frame UGA codon of renilla/firefly CFTR W1282X nonsense mutant gene transfected in rabbit reticulocyte assessed as reduction in overall translation at 5 to 20 uM […] dual-luciferase reporter gene assay. Type of data set: subcellular. The note with it: Oryctolagus cuniculus.
The subject of data set [11] is Ribosome. Briefly: Induction of ribosome to readthrough in-frame renilla/firefly TGA codon transfected in rabbit reticulocyte at 200 to 600 uM after 16 hrs dual-luciferase reporter gene assay. Conditions: Oryctolagus cuniculus. It is filed as subcellular.
Data set [12] has as its system Ribosome. Briefly: Induction of ribosome to readthrough in-frame renilla/firefly TGA codon transfected in rabbit reticulocyte at 5 to 20 uM after 16 hrs dual-luciferase reporter gene assay. Type of data set: subcellular. Conditions: Oryctolagus cuniculus.
Data set [13] is described as follows: Cytotoxicity against HDF after 72 hrs by XTT assay. It is filed as cell-based. Conditions: human. The gist of the method:
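Primary human dermal fibroblasts isolated from adult skin. Handled as in the HEK-293 protocol (overnight seeding, antibiotic-free medium, range of aminoglycoside concentrations), but exposed for 72 h. Viability is the ratio of treated to untreated living cells by O.D. LC50 fitted from concentration–response curves of at least two independent experiments.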

Data set [14] is described as follows: Ratio of compound LC50 to geneticin LC50 for HEK293 cells. Type of data set: ADME, cell-based. Conditions: human. The gist of the method: (§3)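 HEK-293 cells seeded 5000/well overnight in DMEM with 10% FBS, 1% pen/strep, 1% glutamine; medium replaced without antibiotics, aminoglycosides added at varying concentrations for 48 h; OD read on plate reader. Viability as living cells treated versus untreated; LC50 from concentration–response fits of at least two independent experiments; ratios relative to reference drug LC50.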

Data set [15] deals with Ribosome. Briefly: Induction of ribosome to readthrough in-frame UGA codon of renilla/firefly CFTR W1282X nonsense mutant gene transfected in HEK293 cells assessed as reduction in overall translation at 1 to 2 mM after 6 hrs dual-luciferase reporter gene assay. It is filed as subcellular. Conditions: Homo sapiens.
The test system of data set [16] is Ribosome. The experiment in a line: Induction of ribosome to readthrough in-frame UGA codon of renilla/firefly PCDH15 R3X nonsense mutant gene transfected in HEK293 cells assessed as reduction in overall translation at 1 to 2 mM after 6 hrs dual-luciferase reporter gene assay. Type of data set: subcellular. The note with it: Homo sapiens.
Data set [17] has as its system Ribosome. The experiment in a line: Induction of ribosome to readthrough in-frame UAG codon of renilla/firefly IDUA Q70X nonsense mutant gene transfected in HEK293 cells assessed as reduction in overall translation at 1 to 2 mM after 6 hrs dual-luciferase reporter gene assay. Type of data set: subcellular. The note with it: Homo sapiens.
Data set [18] concerns HEK293. The experiment in a line: Ratio of geneticin to compound activity for induction of ribosome to readthrough in-frame UGA codon of renilla/firefly CFTR W1282X nonsense mutant gene transfected in HEK293 cells at 0.1 to 0.7 mM after 6 hrs dual-luciferase reporter gene assay. It is filed as subcellular. The note with it: Homo sapiens.
For data set [19], the system named is HEK293. Briefly: Ratio of compound LC50 to gentamicin LC50 for HEK293 cells. The note with it: human. Type of data set: ADME, cell-based. The gist of the method:
as §3

Data set [20] has as its system HEK293. Described as §1. It is filed as cell-based. Conditions: human, hek293, 48 h; read-out: LC50 (the source's name). The gist of the method:
as §2

As a reminder, the MIC is the least concentration at which growth counts as inhibited. A low value points to a more susceptible organism. A word on the inhibition: it is the relative decrease from the control value, in per cent. In general, IC50 refers to the concentration that gives 50% inhibition. Take `NC[C@H]1O[C@@H](O[C@@H]2[C@@H](O)[C@H](N)C[C@H](N)[C@H]2O[C@H]2O[C@H](CO)[C@@H](O)[C@H](O)[C@H]2N)[C@H](O)[C@@H]1O`: the CC50 at 48 h in data set [1] stood at 21400 µM. The MIC was 100 µM (≈ 45.4 µg/mL) in the data set on Bacillus subtilis and 790 µM (≈ 359 µg/mL) against Escherichia coli. In addition, the inhibition with Ribosome [2], in the data set with Ribosome [3], in the data set on Ribosome [4], with Ribosome [6], in the data set on Ribosome [7] and with Ribosome [10] was 10% throughout. Besides, the IC50 in data set [5] came to 31 µM; at Bacterial 70S ribosome, 0.46 µM. The Ratio in data set [8] and in data set [9] was 10 each time.
As to `N[C@H]1[C@@H](O[C@H]2[C@H](O)[C@@H](O)[C@H](N)C[C@@H]2N)O[C@H](CO)[C@@H](O)[C@@H]1O`, the outcome in the data set on Ribosome [11] and in the data set with Ribosome [12] was Active.
`NCC[C@H](O)C(=O)N[C@@H]1C[C@H](N)[C@@H](O[C@H]2O[C@H](CO)[C@@H](O)[C@H](O)[C@H]2N)[C@H](O)[C@H]1O`: the outcome with Ribosome [11] and in the data set on Ribosome [12] was Active.
As to `CN[C@@H]1[C@@H](O)[C@@H](O[C@@H]2[C@@H](O)[C@H](O[C@H]3O[C@H]([C@@H](C)O)[C@@H](O)[C@H](O)[C@H]3N)[C@@H](N)C[C@H]2N)OC[C@]1(C)O` [GENETICIN], the CC50 at 48 h in [1] was 1300 µM. Moreover, the MIC with Bacillus subtilis was < 1.25 µM; against Escherichia coli, 9 µM (≈ 4.47 µg/mL). Besides, the CC50 at 72 h in data set [13] (HDF cells, read-out: LC50) was found to be 2000 µM. Also, on Bacterial 70S ribosome, the IC50 was determined as 0.0089 µM.
On to `C[C@H](O)[C@H]1O[C@H](O[C@H]2[C@H](O[C@@H]3O[C@H](CN)[C@@H](O)[C@H]3O)[C@@H](O)[C@H](N)C[C@@H]2N)[C@H](N)[C@@H](O)[C@@H]1O`, for which, in data set [1], the CC50 at 48 h was 25800 µM. The compound also registered an MIC with Bacillus subtilis of 42 µM (≈ 19.7 µg/mL). For the same compound, the inhibition in the data set with Ribosome [2], in the data set with Ribosome [3], in the data set with Ribosome [4], in the data set on Ribosome [6], in the data set on Ribosome [7] and with Ribosome [10] was 10% in each case. Also, the IC50 on Bacterial 70S ribosome turned out to be 1.13 µM.
Take `C[C@H](O)[C@H]1O[C@H](O[C@H]2[C@H](O)[C@@H](O)[C@H](NC(=O)[C@@H](O)CCN)C[C@@H]2N)[C@H](N)[C@@H](O)[C@@H]1O`: the outcome with Ribosome [12] was Active.
For `C[C@H](O)[C@H]1O[C@H](O[C@H]2[C@H](O)[C@@H](O)[C@H](N)C[C@@H]2N)[C@H](N)[C@@H](O)[C@@H]1O`, the outcome with Ribosome [11] and with Ribosome [12] was Active.
Take GENTAMICIN [listing 1 of 2 here]: the MIC against Bacillus subtilis was < 0.75 µM; with Escherichia coli it was 6 µM.
`C[C@H](O)[C@H]1O[C@H](O[C@H]2[C@H](O[C@@H]3O[C@H](CN)[C@@H](O)[C@H]3O)[C@@H](O)[C@H](NC(=O)[C@@H](O)CCN)C[C@@H]2N)[C@H](N)[C@@H](O)[C@@H]1O`: the selectivity ratio in [14] is 5. Further, the inhibition entry in the data set on Ribosome [15], in the data set on Ribosome [16] and in the data set with Ribosome [17] was “Active” in each case. In addition, the CC50 at 48 h in data set [1] came to 7000 µM. Moreover, the figures for the MIC against Bacillus subtilis and in the data set with Escherichia coli were 70 µM (≈ 39.9 µg/mL) and 556 µM (≈ 317 µg/mL), respectively. For the same compound, the inhibition in the data set with Ribosome [2], in the data set on Ribosome [3], in the data set on Ribosome [4], in the data set with Ribosome [6], in the data set with Ribosome [7] and in the data set on Ribosome [10] was 50% each time. In addition, the IC50 in data set [5] came to 2.8 µM; at Bacterial 70S ribosome it was 0.98 µM. Also, the values for the Ratio with HEK293 [18] and in the data set with HEK293 [19] were 2 and 2.8, respectively.
Consider `NCC[C@H](O)C(=O)N[C@@H]1C[C@H](N)[C@@H](O[C@H]2O[C@H](CO)[C@@H](O)[C@H](O)[C@H]2N)[C@H](O[C@@H]2O[C@H](CN)[C@@H](O)[C@H]2O)[C@H]1O`, for which the inhibition entry in the data set on Ribosome [15], with Ribosome [16] and with Ribosome [17] was “Active” throughout. Further, in data set [1], the CC50 at 48 h is 6100 µM. The figures for the MIC with Bacillus subtilis and in the data set on Escherichia coli were 70 µM (≈ 38.9 µg/mL) and 588 µM (≈ 327 µg/mL), respectively. Also, the inhibition with Ribosome [2], in the data set on Ribosome [3], with Ribosome [4], in the data set on Ribosome [6], in the data set on Ribosome [7] and in the data set on Ribosome [10] was 10% in each case. Further, the figures for the IC50 (in data set [5]; on Bacterial 70S ribosome) were 24 µM and 0.16 µM, respectively. Besides, the Ratio in data set [8] and in [9] was 10 throughout.
For the compound GENTAMICIN [listing 2 of 2 here], the CC50 with HEK293 [20] turned out to be 2500 µM; in data set [13] (hdf, 72 h, read-out: LC50 (the source's name)) it was 3800 µM. Further, the values for the IC50 (in data set [5]; at Bacterial 70S ribosome) were 62 µM and 0.028 µM, respectively.
